Active and inactive are the calls of the source. The calls are words filed in the database; no cut-off is given here.
Tested on: NBT2
Test: Induction of multinuclei formation in rat NBT2 cells assessed as inhibition of cytokinesis at 0.5 to 2 ug/mL after 72 hrs
Type: functional, cell-based
Method in brief: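 Rat bladder epithelial NBT-II cells in modified Eagle's medium with 10% heat-inactivated FBS, streptomycin, amphotericin B and glutamic acid; exposed to graded briarane concentrations at 37 °C for 72 h; multinucleation scored by microscopy at 48 and 72 h.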

SMILES	Activity
C=C1/C=C\[C@@H](OC(C)=O)[C@@]2(C)C=C[C@@H](OC(C)=O)[C@](O)(COC(C)=O)[C@@H]2[C@H](OC(C)=O)[C@]2(O)[C@@H](C)C(=O)O[C@H]2[C@H]1Cl	Active
C=C1CC[C@@H](OC(C)=O)[C@@]2(C)[C@@H](OC(C)=O)CC[C@@]3(CO3)[C@@H]2[C@H](OC(C)=O)[C@]2(O)[C@@H](C)C(=O)O[C@H]2[C@H]1Cl	Active

Tested on: KB-C2
Test: Reversal of multidrug resistance in human KB-C2 cells after 72 hrs by MTT assay
Type: functional, cell-based
Method in brief: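 KB-C2 MDR line (selected from KB-3-1, kept in 2 µg/mL colchicine), RPMI 1640 with 10% newborn calf serum; 10 000 cells/well, 24 h preincubation at 37 °C, 5% CO2; colchicine plus sample added for 48 h; MTT 3 h, formazan in DMSO, absorbance 540 nm gives % growth inhibition; cytotoxicity checked in parental KB-3-1.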

SMILES	Activity
CC(=O)OCC1=C/[C@@H]2OC(=O)[C@H](C)[C@@]2(O)[C@@H](OC(C)=O)[C@H]2[C@]3(C)O[C@@H]3C[C@H](OC(C)=O)[C@]2(C)[C@@H](OC(C)=O)\C=C\1	inactive
C=C1[C@H](Cl)[C@@H]2OC(=O)[C@H](C)[C@]23O[C@@]1(O)C[C@H](OC(C)=O)[C@]1(C)[C@H]([C@@H](C)[C@H](OC(=O)c2ccccc2)C[C@@H]1OC(C)=O)[C@@H]3OC(C)=O	Active
CCC(=O)O[C@@H]1C[C@H](OC(C)=O)[C@]2(C)[C@H](OC(C)=O)/C=C\C(CCl)=C/[C@@H]3OC(=O)[C@H](C)[C@@]3(O)[C@@H](OC(C)=O)[C@H]2[C@]1(C)O	inactive
C=C1/C=C/[C@H](OC(C)=O)[C@@]2(C)[C@@H](OC(C)=O)C[C@H]3O[C@@]3(C)[C@@H]2[C@H](OC(C)=O)[C@]2(O)[C@@H](C)C(=O)O[C@H]2[C@H]1Cl	inactive

Tested on: KB-CV60
Test: Reversal of multidrug resistance in human KB-CV60 cells after 72 hrs by MTT assay
Type: functional, cell-based
Method in brief: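 KB-CV60 MDR line (selected from KB-3-1, kept in 1 µg/mL cepharanthine and 60 ng/mL vincristine), RPMI 1640 with 10% newborn calf serum; 10 000 cells/well, 24 h preincubation at 37 °C, 5% CO2; anticancer agent plus sample for 48 h; MTT 3 h, formazan in DMSO, A540 gives % growth inhibition.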

SMILES	Activity
CC(=O)OCC1=C/[C@@H]2OC(=O)[C@H](C)[C@@]2(O)[C@@H](OC(C)=O)[C@H]2[C@]3(C)O[C@@H]3C[C@H](OC(C)=O)[C@]2(C)[C@@H](OC(C)=O)\C=C\1	inactive
C=C1[C@H](Cl)[C@@H]2OC(=O)[C@H](C)[C@]23O[C@@]1(O)C[C@H](OC(C)=O)[C@]1(C)[C@H]([C@@H](C)[C@H](OC(=O)c2ccccc2)C[C@@H]1OC(C)=O)[C@@H]3OC(C)=O	Active
CCC(=O)O[C@@H]1C[C@H](OC(C)=O)[C@]2(C)[C@H](OC(C)=O)/C=C\C(CCl)=C/[C@@H]3OC(=O)[C@H](C)[C@@]3(O)[C@@H](OC(C)=O)[C@H]2[C@]1(C)O	inactive
C=C1/C=C/[C@H](OC(C)=O)[C@@]2(C)[C@@H](OC(C)=O)C[C@H]3O[C@@]3(C)[C@@H]2[C@H](OC(C)=O)[C@]2(O)[C@@H](C)C(=O)O[C@H]2[C@H]1Cl	inactive
